{"source": "ChEMBL document CHEMBL1148959", "about": "“Annoglabayin, a novel dimeric kaurane diterpenoid, and apoptosis in Hep G2 cells of annomontacin from the fruits of Annona glabra” (2004)", "type_in_all_cases": "functional", "key": {"HepG2 [1]": {"tested_on": "HepG2", "assay": "Induction of early apoptosis in human HepG2 cells assessed as number of cells with decreased mitochondrial transmembrane potential at 100 uM after 3 hrs using rhodamine 123 staining by FACS", "summary_of_the_method": "(§1)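 Hep G2 cells seeded 5 × 105 per 60 mm dish 48 h ahead in DMEM with 10% FCS, penicillin, streptomycin and amphotericin B. Compound diluted into medium from a 200 mM DMSO stock and applied for 3, 6, 9 or 24 h; untreated cells as control. Medium then replaced with 5 µM rhodamine 123 for 30 min in the dark. Cells trypsinized and mean rhodamine 123 fluorescence read by flow cytometry. Run at least three times, with a representative experiment shown.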"}, "HepG2 [2]": {"tested_on": "HepG2", "assay": "Induction of apoptosis in human HepG2 cells assessed as cellular membrane damage at 100 uM after 9 hrs using propidium iodide staining by FACS", "summary_of_the_method": "(§2)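 Treated or untreated for 3, 6, 9 or 24 h at 100 µM, Hep G2 cells were trypsinized and stained 10 min with 5 µg/mL PI. Argon laser excitation at 488 nm, emission >580 nm, ≥10 000 cells counted. Cells were classed as intact or membrane-damaged after gating out debris. At least three runs; a representative run is shown.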"}, "HepG2 [3]": {"tested_on": "HepG2", "assay": "Cell cycle arrest in human HepG2 cells assessed as accumulation at G2M phase at 50 uM after 24 hrs using propidium iodide staining by FACS", "summary_of_the_method": "(§3)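 Hep G2 cells seeded at 5 × 10^5 per 60 mm dish 48 h ahead in DMEM with 10% FCS and antibiotics. Exposed 24 h; compound from DMSO stock diluted in medium. Adherent and floating cells pooled, fixed in PBS-MeOH (1:2) at 4 °C ≥18 h, then stained 30 min at room temperature in the dark with 50 µg/mL PI plus 50 µg/mL RNaseA. Flow cytometry at 488 nm excitation, emission >580 nm, doublets gated out; subG1 taken as the subdiploid fraction.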"}, "HepG2 [4]": {"tested_on": "HepG2", "assay": "Cell cycle arrest in human HepG2 cells assessed as accumulation at subG1 phase at 100 uM after 24 hrs using propidium iodide staining by FACS", "summary_of_the_method": "as §3"}, "HepG2 [5]": {"tested_on": "HepG2", "assay": "Cell cycle arrest in human HepG2 cells assessed as accumulation at subG1 phase at 75 uM after 24 hrs using propidium iodide staining by FACS", "summary_of_the_method": "as §3"}, "HepG2 [6]": {"tested_on": "HepG2", "assay": "Induction of early apoptosis in human HepG2 cells assessed as number of cells with decreased mitochondrial transmembrane potential at 100 uM after 9 hrs using rhodamine 123 staining by FACS", "summary_of_the_method": "as §1"}, "HepG2 [7]": {"tested_on": "HepG2", "assay": "Cell cycle arrest in human HepG2 cells assessed as accumulation at S phase at 25 uM after 24 hrs using propidium iodide staining by FACS", "summary_of_the_method": "as §3"}, "HepG2 [8]": {"tested_on": "HepG2", "assay": "Effect on morphology in human HepG2 cells assessed as low cellular shape change at 100 uM after 6 hrs by FACS", "summary_of_the_method": "(§4)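 Hep G2 cells in DMEM/10% FCS were treated with or without 100 µM for 3, 6, 9 or 24 h, then trypsinized. Forward scatter (size) and side scatter (granularity) were read by flow cytometry. Normal versus low shape change was expressed as a percentage after gating out cellular debris. At least three runs; a representative run is shown.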"}, "HepG2 [9]": {"tested_on": "HepG2", "assay": "Cell cycle arrest in human HepG2 cells assessed as accumulation at G2M phase at 75 uM after 24 hrs using propidium iodide staining by FACS", "summary_of_the_method": "as §3"}, "HepG2 [10]": {"tested_on": "HepG2", "assay": "Induction of apoptosis in human HepG2 cells assessed as cellular membrane damage at 100 uM after 24 hrs using propidium iodide staining by FACS", "summary_of_the_method": "as §2"}, "HepG2 [11]": {"tested_on": "HepG2", "assay": "Induction of apoptosis in human HepG2 cells assessed as cellular membrane damage at 100 uM after 3 hrs using propidium iodide staining by FACS", "summary_of_the_method": "as §2"}, "HepG2 [12]": {"tested_on": "HepG2", "assay": "Cell cycle arrest in human HepG2 cells assessed as accumulation at G2M phase at 25 uM after 24 hrs using propidium iodide staining by FACS", "summary_of_the_method": "as §3"}, "HepG2 [13]": {"tested_on": "HepG2", "assay": "Effect on morphology in human HepG2 cells assessed as low cellular shape change at 100 uM after 3 hrs by FACS", "summary_of_the_method": "as §4"}, "HepG2 [14]": {"tested_on": "HepG2", "assay": "Cell cycle arrest in human HepG2 cells assessed as accumulation at subG1 phase at 50 uM after 24 hrs using propidium iodide staining by FACS", "summary_of_the_method": "as §3"}, "HepG2 [15]": {"tested_on": "HepG2", "assay": "Cell cycle arrest in human HepG2 cells assessed as accumulation at G2M phase at 100 uM after 24 hrs using propidium iodide staining by FACS", "summary_of_the_method": "as §3"}, "HepG2 [16]": {"tested_on": "HepG2", "assay": "Cell cycle arrest in human HepG2 cells assessed as accumulation at S phase at 75 uM after 24 hrs using propidium iodide staining by FACS", "summary_of_the_method": "as §3"}, "HepG2 [17]": {"tested_on": "HepG2", "assay": "Cell cycle arrest in human HepG2 cells assessed as accumulation at S phase at 50 uM after 24 hrs using propidium iodide staining by FACS", "summary_of_the_method": "as §3"}, "HepG2 [18]": {"tested_on": "HepG2", "assay": "Cell cycle arrest in human HepG2 cells assessed as accumulation at G1 phase at 50 uM after 24 hrs using propidium iodide staining by FACS", "summary_of_the_method": "as §3"}, "HepG2 [19]": {"tested_on": "HepG2", "assay": "Effect on morphology in human HepG2 cells assessed as low cellular shape change at 100 uM after 9 hrs by FACS", "summary_of_the_method": "as §4"}, "HepG2 [20]": {"tested_on": "HepG2", "assay": "Cell cycle arrest in human HepG2 cells assessed as accumulation at G1 phase at 25 uM after 24 hrs using propidium iodide staining by FACS", "summary_of_the_method": "as §3"}, "HepG2 [21]": {"tested_on": "HepG2", "assay": "Effect on morphology in human HepG2 cells assessed as low cellular shape change at 100 uM after 24 hrs by FACS", "summary_of_the_method": "as §4"}, "HepG2 [22]": {"tested_on": "HepG2", "assay": "Cell cycle arrest in human HepG2 cells assessed as accumulation at G1 phase at 75 uM after 24 hrs using propidium iodide staining by FACS", "summary_of_the_method": "as §3"}, "HepG2 [23]": {"tested_on": "HepG2", "assay": "Induction of early apoptosis in human HepG2 cells assessed as number of cells with decreased mitochondrial transmembrane potential at 100 uM after 24 hrs using rhodamine 123 staining by FACS", "summary_of_the_method": "as §1"}, "HepG2 [24]": {"tested_on": "HepG2", "assay": "Cell cycle arrest in human HepG2 cells assessed as accumulation at S phase at 100 uM after 24 hrs using propidium iodide staining by FACS", "summary_of_the_method": "as §3"}, "HepG2 [25]": {"tested_on": "HepG2", "assay": "Induction of early apoptosis in human HepG2 cells assessed as number of cells with decreased mitochondrial transmembrane potential at 100 uM after 6 hrs using rhodamine 123 staining by FACS", "summary_of_the_method": "as §1"}, "HepG2 [26]": {"tested_on": "HepG2", "assay": "Induction of apoptosis in human HepG2 cells assessed as cellular membrane damage at 100 uM after 6 hrs using propidium iodide staining by FACS", "summary_of_the_method": "as §2"}, "HepG2 [27]": {"tested_on": "HepG2", "assay": "Cell cycle arrest in human HepG2 cells assessed as accumulation at G1 phase at 100 uM after 24 hrs using propidium iodide staining by FACS", "summary_of_the_method": "as §3"}, "HepG2 [28]": {"tested_on": "HepG2", "assay": "Cell cycle arrest in human HepG2 cells assessed as accumulation at subG1 phase at 25 uM after 24 hrs using propidium iodide staining by FACS", "summary_of_the_method": "as §3"}}, "data": [{"smiles": "CCCCCCCCCCCC[C@H](O)[C@@H]1CC[C@@H]([C@@H](O)CCCCCCC(O)CCCCC[C@@H](O)CC2=C[C@H](C)OC2=O)O1", "note": "(stereo partly drawn) [ANNOMONTACIN]", "values": [{"measurement": "Flu intensity", "setting": "HepG2 [1]", "value": 367}, {"measurement": "Activity", "setting": "HepG2 [2]", "value": 32.4, "unit": "%"}, {"measurement": "Activity", "setting": "HepG2 [3]", "value": 8.3, "unit": "%"}, {"measurement": "Activity", "setting": "HepG2 [4]", "value": 58.3, "unit": "%"}, {"measurement": "Activity", "setting": "HepG2 [5]", "value": 50.7, "unit": "%"}, {"measurement": "Flu intensity", "setting": "HepG2 [6]", "value": 213}, {"measurement": "Activity", "setting": "HepG2 [7]", "value": 39.1, "unit": "%"}, {"measurement": "Activity", "setting": "HepG2 [8]", "value": 50.5, "unit": "%"}, {"measurement": "Activity", "setting": "HepG2 [9]", "value": 9.8, "unit": "%"}, {"measurement": "Activity", "setting": "HepG2 [10]", "value": 69.5, "unit": "%"}, {"measurement": "Activity", "setting": "HepG2 [11]", "value": 7.1, "unit": "%"}, {"measurement": "Activity", "setting": "HepG2 [12]", "value": 10.8, "unit": "%"}, {"measurement": "Activity", "setting": "HepG2 [13]", "value": 40.1, "unit": "%"}, {"measurement": "Activity", "setting": "HepG2 [14]", "value": 12.2, "unit": "%"}, {"measurement": "Activity", "setting": "HepG2 [15]", "value": 10.4, "unit": "%"}, {"measurement": "Activity", "setting": "HepG2 [16]", "value": 35.9, "unit": "%"}, {"measurement": "Activity", "setting": "HepG2 [17]", "value": 37.1, "unit": "%"}, {"measurement": "Activity", "setting": "HepG2 [18]", "value": 54.6, "unit": "%"}, {"measurement": "Activity", "setting": "HepG2 [19]", "value": 75.4, "unit": "%"}, {"measurement": "Activity", "setting": "HepG2 [20]", "value": 50.2, "unit": "%"}, {"measurement": "Activity", "setting": "HepG2 [21]", "value": 80.1, "unit": "%"}, {"measurement": "Activity", "setting": "HepG2 [22]", "value": 54.3, "unit": "%"}, {"measurement": "Flu intensity", "setting": "HepG2 [23]", "value": 75}, {"measurement": "Activity", "setting": "HepG2 [24]", "value": 32.9, "unit": "%"}, {"measurement": "Flu intensity", "setting": "HepG2 [25]", "value": 241}, {"measurement": "Activity", "setting": "HepG2 [26]", "value": 6.9, "unit": "%"}, {"measurement": "Activity", "setting": "HepG2 [27]", "value": 56.7, "unit": "%"}, {"measurement": "Activity", "setting": "HepG2 [28]", "value": 4.4, "unit": "%"}]}]}
